The campaign covered roughly 310,000 compounds. About 1,400 (0.45%) were called active.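 Rule for the calls: active = calcium response B-score plate-corrected fluorescence ratio at least 3 library SD, with starting fluorescence B-score inside 5 SD; inactive = the rest.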 This excerpt belongs to a sample that is enriched for actives.
target: Mas-related G-protein coupled receptor member X1 (Homo sapiens) (UniProt Q96LB2); experiment: agonists of human MrgX1 receptor, primary screen, HEK293 cells, Fluo-4 calcium flux (AID 588627); settings: Fluo-4 calcium fluorescence, agonist mode, at 10 µM; hits give high values
Sequence (Q96LB2 whole entry, looked up): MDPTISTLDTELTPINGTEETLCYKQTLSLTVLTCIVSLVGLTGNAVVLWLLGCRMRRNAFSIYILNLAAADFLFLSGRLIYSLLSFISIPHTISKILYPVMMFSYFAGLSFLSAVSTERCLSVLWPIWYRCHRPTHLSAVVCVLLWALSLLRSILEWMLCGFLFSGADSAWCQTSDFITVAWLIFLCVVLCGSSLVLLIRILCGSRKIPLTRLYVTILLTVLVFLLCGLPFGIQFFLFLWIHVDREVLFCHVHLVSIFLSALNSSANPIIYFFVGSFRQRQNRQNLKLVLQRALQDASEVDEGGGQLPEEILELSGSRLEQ
How it was run: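 Assay system: stable human MrgX1 HEK293 cell line. Quantity: 15,000 cells per well. Schedule: cells plated overnight, dye loaded 0.5 h 37 °C, 0.5 h room temperature. Detection: Fluo-4 NW calcium-flux fluorescence, kinetic read. Read-out basis: peak-minus-minimum fluorescence over baseline, converted to B scores. Control set: positive and negative control wells on each plate.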

SMILES | B-score
CN(C)/C(=N\OC(=O)c1ccccc1)c1nonc1N | inactive
OCc1ccc(OCCCOc2cccc3cccnc23)cc1 | 27.9 (active)
Cc1ccc(S(=O)(=O)N(CC(=O)NN=C2CCN(C)CC2)c2ccc(F)cc2)cc1 | inactive
CC(=O)Nc1nc2c(s1)C(=O)NCC(C)(C)C2 | inactive
CCOc1cccc(OCCCOc2cccc3cccnc23)c1 | inactive
O=C1NC(=O)C2C1C(c1ccc([N+](=O)[O-])cc1)=NN2Cc1ccccc1 (stereo not drawn) | 42.5 (active)
O=C(CCN1CCN(C/C=C/c2ccccc2)CC1)Nc1ccccc1Cl | inactive
N=C(N)SCc1cccc2ccccc12 | 36.5 (active)
CC(C)(C)Nc1c(-c2cccs2)nc2ccccn12 | 44.8 (active)
CC(C)CN(Cc1c(O)ccc2c(=O)c(-c3ccccc3)coc12)CC(C)C | inactive
Cc1cc(C(=O)CCl)c(C)n1CC1COc2ccccc2O1 (stereo not drawn) | inactive
C=CCNC(=S)NNC(=O)c1cc(Cl)ccc1OC | inactive
Cc1cc(OCCOc2cccc3cccnc23)c(C)cc1Cl | inactive
CC(=O)N/C(=C/c1ccc(Cl)cc1)C(=O)NCCc1c[nH]c2ccccc12 | inactive
Cc1onc(-c2ccccc2)c1C(=O)NNC(=S)NC(=O)c1ccc(F)cc1 | 126 (active)
CCN(CC(=O)Nc1ccc2c(c1)OCCO2)Cc1cc(=O)oc2cc(C)c(C)cc12 | inactive
Cc1cc(C(=O)NNC(=S)Nc2ccccc2C)cs1 | inactive
Cc1nc2ccccn2c(=O)c1NC(=O)c1cccs1 | inactive
CCC(C)c1ccc(O)c(/C=N/O)c1 (stereo not drawn) | inactive
COC(=O)c1ccc(NC(=O)CN(c2ccc(C)cc2)S(=O)(=O)c2c(C)n[nH]c2C)cc1 | inactive
CC(C)OCCCNC(=O)c1ccc(C2SCC(=O)N2Cc2ccco2)cc1 (stereo not drawn) | inactive
CCN(CC)c1ccc(C(=O)Nn2c(C)nc3ccccc3c2=O)cc1 | inactive
CCS(=O)(=O)n1nc(-c2ccc(OC)cc2)nc1SC | inactive

SMILES | B-score
COc1ccc(C2(O)C(=O)Nc3ccccc32)cc1 (stereo not drawn) | inactive
CN(CCc1ccccn1)C(=O)c1ccc(OC2CCN(CCc3ccccc3)CC2)cc1 | inactive
CN(Cc1ccccc1)C(=O)CCc1ccccc1 | inactive
COC(=O)c1cc(S(=O)(=O)N2CCC(C(N)=O)CC2)oc1C | inactive
Cc1ccc(-c2nn(-c3ccccc3)cc2/C=C2\SC(=S)N(CCCCCC(=O)O)C2=O)o1 | inactive
Cc1ccc(-c2ccc(/C=N/NC(=O)CN3CCOCC3)o2)cc1[N+](=O)[O-] | inactive
O=C(/C=C/c1ccc(Cl)c([N+](=O)[O-])c1)c1cccnc1 | inactive
CCN(CC)c1ccc(C(=O)NNC(=O)CCc2nc3ccccc3c(=O)[nH]2)cc1 | inactive
CCCCN1C(N)=NC[C@@H]1CC1CCCCC1 | 36.9 (active)
CCN1/C(=C\c2ccc3ccccc3[n+]2CC)Sc2cc(C)ccc21 | inactive
CCOC(=O)c1cc2cc(C)ccc2[nH]1 | inactive
COc1ccc(CCNC(=O)C(=O)NCC2OCCN2S(=O)(=O)c2ccc(F)cc2)cc1OC (stereo not drawn) | inactive
CN(CC(=O)Nc1cccc(F)c1)C(=O)C1CSC2(C)CCC(=O)N12 (stereo not drawn) | inactive
Cn1c(=O)c2cc(S(=O)(=O)NCCC(=O)Nc3ccc(F)cc3F)ccc2n(C)c1=O | inactive
COCCCNC(=O)CN1C(=O)CSc2ccc(S(=O)(=O)N3CCOCC3)cc21 | inactive
Cc1cccc(-c2nc3c(c(SCC(=O)N4CCOCC4)n2)CCCC3)c1 | inactive
CN(CC(O)COc1ccc(S(=O)(=O)N2CCOCC2)cc1Cl)C1CCCCC1 (stereo not drawn) | inactive
O=C(/C=C/c1cccc([N+](=O)[O-])c1)N1CCN(Cc2ccccc2)CC1 | inactive
COc1ccc(C(=O)NNC(=S)NC(=O)c2ccccc2)cc1 | 113 (active)
CC[n+]1cc(C)ccc1/C=C/c1ccc(N(C)C)cc1 | 27.3 (active)
COc1ccccc1N1CC(C(=O)Nc2nnc(SCC(=O)NC(C)C)s2)CC1=O (stereo not drawn) | inactive
COc1ccc(N2CC(C)Cn3c2nc2c3c(=O)n(Cc3ccccc3F)c(=O)n2C)c(OC)c1 (stereo not drawn) | inactive
COc1ccc(C(=O)NNC(=S)NC(=O)c2ccccc2[N+](=O)[O-])cc1 | inactive

SMILES | B-score
COc1ccc(C(=O)NC2CCN(C(=S)NCCc3ccccc3)CC2)cc1 | inactive
C#CCOCCOCCOCCNc1nc(N2CCN(C(=O)CCCCCCCCCCNC(=O)[C@H](CCCCN)n3cc(C)nn3)CC2)nc(N2CCN(C(=O)CCCCCCCCCCNC(=O)[C@H](CO)n3cc(CCCSC)nn3)CC2)n1 | 29.2 (active)
CN(CCOc1ccc(Br)cc1)CC(=O)Nc1cccc(S(=O)(=O)NC2=NCCC2)c1 | inactive
OC(C#CCN1CCOCC1)(c1ccccc1)C1CCCCC1 (stereo not drawn) | inactive
CC(C[N+](C)(C)C)OC(N)=O (stereo not drawn) | 36.5 (active)
CCCc1[nH]nc2c1C(C1CC=CCC1)C(C#N)=C(N)O2 (stereo not drawn) | inactive
Cc1ncoc1C(=O)N1CCCC(C(=O)c2ccc3c4c(cccc24)CC3)C1 (stereo not drawn) | inactive
N/C(=N\OC(=O)CCCC(=O)O)c1ncc(C(F)(F)F)cc1Cl | inactive
COc1ccc(OCCCC(=O)OC(C)C(=O)Nc2ccccc2[N+](=O)[O-])cc1 (stereo not drawn) | inactive
Cc1ccccc1NC(=O)Cn1cc(C(=O)C2CC2)c2ccccc21 | inactive
O=C(NCCC1CCCCN1S(=O)(=O)c1ccc(F)cc1)C(=O)NC1CC1 (stereo not drawn) | inactive
O=C1/C(=C/c2ccc(F)cc2)SC(=S)N1CCCC(=O)N1CCCCC1CCO (stereo not drawn) | inactive
O=C(CCN1CCc2ccccc2C(O)(c2ccccc2)C1)c1ccc2c(c1)OCCO2 (stereo not drawn) | 29.6 (active)
CC1(C(=O)O)CCC(C(=O)Nc2ccc(Cl)c(Cl)c2)C1(C)C (stereo not drawn) | 30.1 (active)
N#C/C(=C/c1ccc(N2CCCCC2)o1)C(=O)NCCc1c[nH]c2ccccc12 | 37.2 (active)
CCC(C)c1ccccc1N1CC(C(=O)N2CCN(S(=O)(=O)c3ccc(F)cc3)CC2)CC1=O (stereo not drawn) | inactive
Cc1cc(NC(=O)CSc2nnnn2-c2ccc(F)cc2)no1 | inactive
CN1CCN(/N=C/c2ccc(-c3ccc([N+](=O)[O-])cc3)o2)CC1 | 31.5 (active)
CSCc1nnc(NC(=O)c2ccc(S(=O)(=O)N3CCCCC3C)cc2)o1 (stereo not drawn) | inactive
COCCNC(=O)C1CCN(C(=O)C2CC(=O)N(c3ccc(C)cc3)C2)CC1 (stereo not drawn) | inactive
COC(=O)N/N=C/c1cn(CCCOc2ccc(C)cc2)c2ccccc12 | inactive
COc1cc(NC(=O)c2ccc3c(c2)OCO3)ccc1NC(=O)c1cccs1 | inactive
